Laboratory results as given in ChEMBL document CHEMBL4130479, “Scalaradial Is a Potent Inhibitor of Transient Receptor Potential Melastatin 2 (TRPM2) Ion Channels” (J Nat Prod, 2017).
pIC50: −log10 of the molar value. Activity calls are given as the source filed them. The calls are words filed in the database; no cut-off is given here.

Key:
[1] = biological target: T1, Transient receptor potential cation channel subfamily M member 2 (Homo sapiens, UniProt O94759); test: Inhibition of human FLAG-tagged TRPM2 expressed in HEK293 cells assessed as reduction in ADPR-induced intracellular calcium flux at 5 uM measured within 60 mins by whole cell patch clamp electrophysiology method; type: cell-based
T1 sequence (O94759 whole entry): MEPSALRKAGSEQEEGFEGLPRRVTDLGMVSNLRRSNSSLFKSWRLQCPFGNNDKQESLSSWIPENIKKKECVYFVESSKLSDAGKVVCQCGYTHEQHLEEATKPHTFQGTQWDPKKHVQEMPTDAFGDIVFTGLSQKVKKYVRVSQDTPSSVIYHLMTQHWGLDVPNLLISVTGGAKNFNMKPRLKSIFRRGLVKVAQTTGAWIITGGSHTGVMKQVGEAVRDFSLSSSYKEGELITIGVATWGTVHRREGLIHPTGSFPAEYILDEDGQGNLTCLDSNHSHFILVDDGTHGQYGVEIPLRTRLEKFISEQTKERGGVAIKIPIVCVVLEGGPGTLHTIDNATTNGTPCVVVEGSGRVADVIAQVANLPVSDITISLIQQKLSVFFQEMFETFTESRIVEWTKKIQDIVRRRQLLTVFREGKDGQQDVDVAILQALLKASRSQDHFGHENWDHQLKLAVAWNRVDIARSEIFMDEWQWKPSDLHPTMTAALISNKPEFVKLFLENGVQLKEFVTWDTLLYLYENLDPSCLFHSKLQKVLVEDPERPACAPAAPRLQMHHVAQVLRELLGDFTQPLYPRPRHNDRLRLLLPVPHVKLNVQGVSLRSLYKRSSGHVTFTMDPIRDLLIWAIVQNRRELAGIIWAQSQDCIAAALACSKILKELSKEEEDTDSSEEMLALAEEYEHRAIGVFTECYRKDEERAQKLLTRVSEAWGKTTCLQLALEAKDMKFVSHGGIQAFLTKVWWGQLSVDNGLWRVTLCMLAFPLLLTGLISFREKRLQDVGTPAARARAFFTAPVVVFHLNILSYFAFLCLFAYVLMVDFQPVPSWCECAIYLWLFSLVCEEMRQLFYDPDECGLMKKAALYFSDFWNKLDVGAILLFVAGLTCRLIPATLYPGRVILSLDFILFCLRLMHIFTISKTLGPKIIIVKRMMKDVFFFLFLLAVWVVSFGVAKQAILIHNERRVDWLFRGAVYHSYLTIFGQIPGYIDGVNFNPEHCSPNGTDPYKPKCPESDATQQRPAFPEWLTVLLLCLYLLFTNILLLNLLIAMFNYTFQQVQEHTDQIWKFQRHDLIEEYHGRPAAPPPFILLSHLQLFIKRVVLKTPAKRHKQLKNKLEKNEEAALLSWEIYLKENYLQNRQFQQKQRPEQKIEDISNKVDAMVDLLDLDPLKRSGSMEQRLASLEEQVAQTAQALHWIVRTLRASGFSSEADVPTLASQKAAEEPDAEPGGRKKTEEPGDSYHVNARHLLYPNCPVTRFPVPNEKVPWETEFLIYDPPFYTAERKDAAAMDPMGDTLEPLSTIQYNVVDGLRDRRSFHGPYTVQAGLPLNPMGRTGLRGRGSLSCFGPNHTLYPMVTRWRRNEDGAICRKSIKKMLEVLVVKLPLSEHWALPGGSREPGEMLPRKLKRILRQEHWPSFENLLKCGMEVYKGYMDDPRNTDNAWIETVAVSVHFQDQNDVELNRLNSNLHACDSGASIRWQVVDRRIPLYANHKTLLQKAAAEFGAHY
Method in brief: (§1)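 TRPM2-HEK293 cells incubated with the sPLA2 inhibitors in standard external Ringer's. Whole-cell currents were recorded within the first 60 min using K-glutamate pipette with 100 μM ADPR. Current at −80 mV was normalized to same-day controls, n = 3–17.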

HEK293 [2] = test: Cytotoxicity against HEK293 cells assessed as cell death at 25 to 50 uM measured for 1 hr; type: cell-based; conditions: human, hek293, 1 h
[3] = biological target: T1, Transient receptor potential cation channel subfamily M member 2; test: Inhibition of human FLAG-tagged TRPM2 expressed in HEK293 cells assessed as reduction in H2O2-induced intracellular calcium flux pretreated for 30 secs followed by H2O2 addition measured for 120 secs by […]; type: cell-based
[4] = biological target: T1, Transient receptor potential cation channel subfamily M member 2; test: Inhibition of human FLAG-tagged TRPM2 expressed in HEK293 cells assessed as reduction in ADPR-induced intracellular calcium flux at 20 uM measured within 60 mins by whole cell patch clamp electrophysiology method; type: cell-based
Method in brief: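 Tetracycline-induced HEK293 cells stably carrying FLAG-human TRPM2 were incubated with inhibitor in standard external Ringer's (pH 7.2). Whole-cell recordings were made during the first 60 min at 21–25 °C. Pipette: K-glutamate with unbuffered Ca2+ plus 100 μM ADPR. Ramps ran −100 to +100 mV over 50 ms at 0.5 Hz. Current was taken at −80 mV as % of same-day controls (n = 3–17).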

[5] = biological target: T1, Transient receptor potential cation channel subfamily M member 2; test: Inhibition of human TRPM2 expressed in HEK293 cells assessed as reduction in ADPR-induced intracellular calcium flux at 0 mV holding potential by whole cell patch clamp electrophysiology method; type: cell-based
Method in brief: (§2)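 Human FLAG-TRPM2 in HEK293 cells, induced with tetracycline for 6–9 h and incubated 30–60 min in external Ringer's (0.1–2 μM) before patching. Pipette was K-glutamate, Ca2+ buffered to 300 nM, with 100 μM ADPR. Ramps ran −100 to +100 mV from a 0 mV holding potential, 0.5 Hz.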

[6] = biological target: T1, Transient receptor potential cation channel subfamily M member 2; test: Inhibition of human FLAG-tagged TRPM2 expressed in HEK293 cells assessed as reduction in ADPR-induced intracellular calcium flux at 200 to 2000 nM measured after 60 mins by whole cell patch clamp electrophysiology method; type: cell-based
Method in brief: (§3)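 HEK293 cells stably carrying tetracycline-inducible FLAG-human TRPM2, induced 6–9 h, preincubated 30–60 min with compound in external Ringer's, 21–25 °C. Whole-cell patch clamp used K-glutamate pipette solution with 100 μM ADPR and Ca2+ buffered to 300 nM. Ramps from −100 to +100 mV over 50 ms at 0.5 Hz.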

HEK293 [7] = test: Cytotoxicity against HEK293 cells assessed as cell rounding at 2 uM; type: cell-based; conditions: human, hek293, 2 µM
HEK293 [8] = test: Cytotoxicity against HEK293 cells assessed as effect on cell viability at 2 uM; type: cell-based; conditions: human, hek293, 2 µM
HEK293 [9] = test: Cytotoxicity against HEK293 cells assessed as granule formation at 2 uM; type: cell-based; conditions: human, hek293, 2 µM
HEK293 [10] = test: Cytotoxicity against HEK293 cells assessed as cell blebbing at 2 uM; type: cell-based; conditions: human, hek293, 2 µM
[11] = biological target: T1, Transient receptor potential cation channel subfamily M member 2; conditions: HEK293, 100 nM
HEK293 [12] = test: Cytotoxicity against HEK293 cells assessed as cell death at 5 to 10 uM measured for 1 hr; type: cell-based; conditions: human, hek293, 1 h
[13] = biological target: T1, Transient receptor potential cation channel subfamily M member 2; test: Inhibition of human FLAG-tagged TRPM2 expressed in HEK293 cells assessed as reduction in ADPR-induced intracellular calcium flux at 1 uM measured within 60 mins by whole cell patch clamp electrophysiology method; type: cell-based; method in brief: as §1
INS1 [14] = test: Cytotoxicity against rat INS-1 cells assessed as cell rounding; type: cell-based
Method in brief: (§4)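 INS-1 cells (RPMI, 10% FBS, 37 °C, 5% CO2) kept under continual scalaradial exposure in standard external solution during whole-cell patching. Cells were scored by eye for rounding, granule formation and blebbing over at least 1 h.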

INS1 [15] = test: Cytotoxicity against rat INS-1 cells assessed as granule formation; type: cell-based; method in brief: as §4
INS1 [16] = test: Cytotoxicity against rat INS-1 cells assessed as cell blebbing; type: cell-based; method in brief: as §4
[17] = biological target: ORAI1/STIM1 (Homo sapiens) (UniProt Q96D31+Q13586); test: Inhibition of EGFP-tagged Orai1/STIM1 (unknown origin) expressed in HEK293 cells assessed as reduction in BAPTA-induced calcium release activated calcium channel currents at 2 uM after 30 to 60 mins by whole cell patch clamp method; type: cell-based
Chain of ORAI1/STIM1 (Homo sapiens) (Q13586 23-685 partner limits assumed): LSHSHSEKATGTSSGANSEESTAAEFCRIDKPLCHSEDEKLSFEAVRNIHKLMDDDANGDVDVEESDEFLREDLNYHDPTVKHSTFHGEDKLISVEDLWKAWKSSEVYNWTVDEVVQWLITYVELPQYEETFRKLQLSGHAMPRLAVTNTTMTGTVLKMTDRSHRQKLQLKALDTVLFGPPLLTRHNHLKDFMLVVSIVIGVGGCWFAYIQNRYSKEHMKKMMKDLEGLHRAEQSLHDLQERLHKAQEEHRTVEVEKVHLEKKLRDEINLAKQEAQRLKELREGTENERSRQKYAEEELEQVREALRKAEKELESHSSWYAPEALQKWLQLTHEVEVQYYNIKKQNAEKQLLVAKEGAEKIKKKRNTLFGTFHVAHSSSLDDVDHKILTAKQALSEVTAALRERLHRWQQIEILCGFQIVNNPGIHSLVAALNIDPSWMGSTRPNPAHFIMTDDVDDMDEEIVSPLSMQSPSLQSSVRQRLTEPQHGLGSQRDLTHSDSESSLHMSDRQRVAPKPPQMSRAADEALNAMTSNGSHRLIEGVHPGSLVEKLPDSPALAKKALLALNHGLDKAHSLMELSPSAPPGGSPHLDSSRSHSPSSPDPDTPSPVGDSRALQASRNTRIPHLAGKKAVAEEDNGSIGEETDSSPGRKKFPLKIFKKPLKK
Chain of ORAI1/STIM1 (Homo sapiens) (Q96D31 whole entry): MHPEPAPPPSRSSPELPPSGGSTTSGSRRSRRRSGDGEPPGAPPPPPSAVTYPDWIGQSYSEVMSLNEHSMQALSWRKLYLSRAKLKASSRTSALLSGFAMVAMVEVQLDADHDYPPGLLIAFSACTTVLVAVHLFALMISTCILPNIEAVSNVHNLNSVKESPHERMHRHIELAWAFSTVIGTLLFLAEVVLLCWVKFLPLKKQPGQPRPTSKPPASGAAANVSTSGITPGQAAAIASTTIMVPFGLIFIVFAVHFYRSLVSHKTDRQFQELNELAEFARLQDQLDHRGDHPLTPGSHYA
Method in brief: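 HEK293 cells stably expressing STIM1 and transiently transfected with CRACM1 (Orai1)-IRES-EGFP, recorded 24–48 h after transfection and picked by EGFP. Cells were exposed for 30–60 min. External solution held 10 mM CaCl2 (NaCl/TEA-based, pH 7.2). Pipette was Cs-glutamate with 20 mM Cs-BAPTA and 20 μM IP3. Ramps ran −150 to +150 mV over 50 ms at 0.5 Hz, read at −80 mV.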

[18] = biological target: Transient receptor potential cation channel subfamily V member 1 (Rattus norvegicus) (UniProt O35433); test: Inhibition of TRPV1 in rat INS-1 cells assessed as reduction in intracellular calcium flux at 500 nM measured within 60 mins by whole cell patch clamp method; type: cell-based
Chain of Transient receptor potential cation channel subfamily V member 1 (Rattus norvegicus) (O35433 whole entry): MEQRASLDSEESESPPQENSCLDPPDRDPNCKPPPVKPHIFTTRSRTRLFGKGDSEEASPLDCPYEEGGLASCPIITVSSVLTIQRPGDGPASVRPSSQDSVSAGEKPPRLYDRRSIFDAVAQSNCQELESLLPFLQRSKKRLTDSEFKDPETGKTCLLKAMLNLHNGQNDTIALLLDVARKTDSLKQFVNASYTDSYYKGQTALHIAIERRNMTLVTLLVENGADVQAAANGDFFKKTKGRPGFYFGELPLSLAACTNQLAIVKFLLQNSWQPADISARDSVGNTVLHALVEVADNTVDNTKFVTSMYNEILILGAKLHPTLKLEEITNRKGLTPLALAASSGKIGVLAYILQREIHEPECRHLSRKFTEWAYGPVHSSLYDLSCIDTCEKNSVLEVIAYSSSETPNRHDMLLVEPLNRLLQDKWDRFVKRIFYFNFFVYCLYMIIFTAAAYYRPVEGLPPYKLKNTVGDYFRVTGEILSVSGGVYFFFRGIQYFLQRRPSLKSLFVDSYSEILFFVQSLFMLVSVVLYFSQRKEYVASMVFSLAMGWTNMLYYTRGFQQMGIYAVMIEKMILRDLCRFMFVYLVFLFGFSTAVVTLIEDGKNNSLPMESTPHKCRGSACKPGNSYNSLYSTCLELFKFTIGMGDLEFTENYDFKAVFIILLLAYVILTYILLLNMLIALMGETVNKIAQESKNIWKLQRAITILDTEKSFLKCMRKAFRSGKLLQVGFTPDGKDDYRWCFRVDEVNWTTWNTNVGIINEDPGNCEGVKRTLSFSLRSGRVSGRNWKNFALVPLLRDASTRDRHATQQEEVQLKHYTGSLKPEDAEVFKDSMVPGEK
Method in brief: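 Endogenous TRPV1-like currents in INS-1 cells, preincubated in external solution and recorded within 60 min. Pipette was Cs-glutamate with Ca2+ unbuffered. Current was activated by 10 μM capsaicin in the bath. Ramps ran −100 to +100 mV, 50 ms, 0.5 Hz.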

[19] = biological target: Transient receptor potential cation channel subfamily M member 4 (Homo sapiens) (UniProt Q8TD43); test: Inhibition of TRPM4 in human Jurkat T cells assessed as reduction in intracellular calcium flux at 500 nM within 60 mins by whole cell patch clamp electrophysiology method; type: cell-based
Method in brief: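 Endogenous TRPM4-like currents in Jurkat T cells, preincubated in standard external solution and recorded within 60 min. Pipette was Cs-glutamate with intracellular Ca2+ clamped to 2 μM. Ramps ran −100 to +100 mV over 50 ms at 0.5 Hz, and current was normalized and plotted against time.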

Phospholipase A2 = biological target: T2, Phospholipase A2 (Apis mellifera, UniProt P00630); test: Inhibition of bee venom PLA2
T2 sequence (P00630 whole entry): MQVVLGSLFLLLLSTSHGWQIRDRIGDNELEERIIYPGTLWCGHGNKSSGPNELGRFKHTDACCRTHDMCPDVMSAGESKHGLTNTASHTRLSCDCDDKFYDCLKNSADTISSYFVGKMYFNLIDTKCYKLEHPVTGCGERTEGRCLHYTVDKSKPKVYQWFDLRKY

[20] = biological target: T1, Transient receptor potential cation channel subfamily M member 2; test: Inhibition of human FLAG-tagged TRPM2 expressed in HEK293 cells assessed as reduction in ADPR-induced intracellular calcium flux at 2 uM treated for 6 hrs followed by compound washout measured within 5 mins by whole cell patch clamp electrophysiology method; type: cell-based
[21] = biological target: T1, Transient receptor potential cation channel subfamily M member 2; test: Inhibition of human FLAG-tagged TRPM2 expressed in HEK293 cells assessed as reduction in ADPR-induced intracellular calcium flux at 2 uM by whole cell patch clamp electrophysiology method; type: cell-based; conditions: TDE = time-dependent effect
[22] = biological target: T1, Transient receptor potential cation channel subfamily M member 2; test: Inhibition of human FLAG-tagged TRPM2 expressed in HEK293 cells assessed as reduction in ADPR-induced intracellular calcium flux after 30 to 60 mins by whole cell patch clamp electrophysiology method; type: cell-based; method in brief: as §2
[23] = biological target: Transient receptor potential cation channel subfamily M member 2 (Rattus norvegicus, UniProt E9PTA2); test: Inhibition of TRPM2 in rat INS-1 cells assessed as reduction in ADPR-induced intracellular calcium flux measured after 60 mins by whole cell patch clamp electrophysiology method; type: cell-based
Chain of Transient receptor potential cation channel subfamily M member 2 (Rattus norvegicus, UniProt E9PTA2) (E9PTA2 whole entry): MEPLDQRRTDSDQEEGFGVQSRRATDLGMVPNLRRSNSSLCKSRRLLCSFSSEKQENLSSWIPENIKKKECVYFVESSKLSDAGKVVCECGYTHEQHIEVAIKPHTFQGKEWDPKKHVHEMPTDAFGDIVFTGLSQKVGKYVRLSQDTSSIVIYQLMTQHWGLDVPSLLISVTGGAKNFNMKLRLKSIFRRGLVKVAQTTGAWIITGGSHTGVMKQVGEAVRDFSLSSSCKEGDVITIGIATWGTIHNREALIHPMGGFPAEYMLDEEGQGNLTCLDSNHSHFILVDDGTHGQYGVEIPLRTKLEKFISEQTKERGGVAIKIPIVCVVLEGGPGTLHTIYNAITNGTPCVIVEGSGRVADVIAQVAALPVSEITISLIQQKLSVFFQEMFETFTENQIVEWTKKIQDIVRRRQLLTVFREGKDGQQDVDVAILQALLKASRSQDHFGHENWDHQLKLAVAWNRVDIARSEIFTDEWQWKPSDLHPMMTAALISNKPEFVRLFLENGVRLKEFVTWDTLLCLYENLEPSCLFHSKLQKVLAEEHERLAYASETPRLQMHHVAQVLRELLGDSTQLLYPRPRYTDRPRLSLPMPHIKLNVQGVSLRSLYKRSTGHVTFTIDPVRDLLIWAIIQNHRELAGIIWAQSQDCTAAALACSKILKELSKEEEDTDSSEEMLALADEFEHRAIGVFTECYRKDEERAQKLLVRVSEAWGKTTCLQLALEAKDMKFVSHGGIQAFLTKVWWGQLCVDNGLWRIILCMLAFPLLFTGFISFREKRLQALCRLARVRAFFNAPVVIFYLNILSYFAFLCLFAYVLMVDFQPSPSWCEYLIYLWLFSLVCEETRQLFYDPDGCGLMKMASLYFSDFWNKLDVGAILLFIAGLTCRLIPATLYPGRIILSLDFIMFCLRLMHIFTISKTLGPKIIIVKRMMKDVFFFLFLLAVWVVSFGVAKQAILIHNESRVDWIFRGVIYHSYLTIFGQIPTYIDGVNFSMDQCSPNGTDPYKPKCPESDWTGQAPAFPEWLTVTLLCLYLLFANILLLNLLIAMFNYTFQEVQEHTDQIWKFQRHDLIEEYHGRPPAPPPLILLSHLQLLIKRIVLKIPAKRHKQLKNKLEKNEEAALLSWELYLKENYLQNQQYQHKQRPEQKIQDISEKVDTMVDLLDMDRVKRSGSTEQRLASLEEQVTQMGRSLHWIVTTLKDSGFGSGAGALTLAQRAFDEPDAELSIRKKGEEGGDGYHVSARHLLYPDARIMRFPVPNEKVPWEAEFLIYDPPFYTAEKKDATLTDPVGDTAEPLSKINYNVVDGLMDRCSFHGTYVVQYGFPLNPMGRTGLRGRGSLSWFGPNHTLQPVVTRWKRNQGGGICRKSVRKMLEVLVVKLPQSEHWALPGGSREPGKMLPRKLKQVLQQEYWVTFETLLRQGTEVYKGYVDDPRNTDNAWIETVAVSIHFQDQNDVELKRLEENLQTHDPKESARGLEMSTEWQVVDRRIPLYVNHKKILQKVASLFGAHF
Method in brief: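 Whole-cell TRPM2 currents in INS-1 cells at 21–25 °C. Pipette was Cs-glutamate with ADPR and no Ca2+ chelator. Compound (10 nM–2 μM) in external Ringer's, recorded within the first 60 min of incubation. Ramps ran −100 to +100 mV, 50 ms, 0.5 Hz. Current at −80 mV and 50 s was normalized to control, and IC50 came from a dose–response fit.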

INS1 [24] = test: Cytotoxicity against rat INS-1 cells at 500 nM measured for 1 hr; type: cell-based; conditions: ins1, 1 h, 0.5 µM; method in brief: as §4
[25] = biological target: Transient receptor potential cation channel subfamily M member 7 (Mus musculus) (UniProt Q923J1); test: Inhibition of mouse FLAG-tagged TRPM7 expressed in HEK293 cells assessed as reduction in BAPTA-induced intracellular calcium flux at 0.1 to 2 uM by whole cell patch clamp electrophysiology method; type: cell-based; conditions: TDE = time-dependent effect
Method in brief: (§5)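 Mouse FLAG-TRPM7 in HEK293 cells, induced with tetracycline for 19–22 h and incubated with 100 nM–2 μM compound in culture medium from 15 min (maximum 60 min) before patching. Pipette was K-glutamate with 10 mM K-BAPTA. Ramps ran −100 to +100 mV, 0.5 Hz. Current at +80 mV and 200 s was normalized, and IC50 came from a fit.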

[26] = biological target: Transient receptor potential cation channel subfamily M member 7 (Mus musculus, UniProt Q923J1); test: Inhibition of mouse FLAG-tagged TRPM7 expressed in HEK293 cells assessed as reduction in BAPTA-induced intracellular calcium flux after 15 to 60 mins by whole cell patch clamp electrophysiology method; type: cell-based; method in brief: as §5
[27] = Inhibition of recombinant human sPLA2 using [1-14C]oleate-labelled autoclaved Escherichia coli as substrate measured after 15 mins
HEK293 [28] = test: Cytotoxicity against HEK293 cells assessed as granule formation at 200 nM; type: cell-based; conditions: human, hek293, 0.2 µM
Method in brief: (§6)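 Tetracycline-induced human TRPM2-HEK293 cells preincubated 60 min with compound in serum-containing medium, then moved to standard external Ringer's with compound still present for whole-cell recording ([…] internal). Cells scored by eye for rounding, granule formation and blebbing.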

HEK293 [29] = test: Cytotoxicity against HEK293 cells assessed as cell rounding at 200 nM; type: cell-based; conditions: human, hek293, 0.2 µM; method in brief: as §6
[30] = biological target: T1, Transient receptor potential cation channel subfamily M member 2; test: Inhibition of human FLAG-tagged TRPM2 expressed in HEK293 cells assessed as reduction in ADPR-induced intracellular […] at 20 to 200 nM measured after 60 mins by whole cell patch clamp electrophysiology method; type: cell-based; method in brief: as §3
HEK293 [31] = test: Cytotoxicity against HEK293 cells assessed as effect on cell viability at 200 nM; type: cell-based; conditions: human, hek293, 0.2 µM; method in brief: as §6
HEK293 [32] = test: Cytotoxicity against HEK293 cells assessed as cell blebbing at 200 nM; type: cell-based; conditions: human, hek293, 0.2 µM; method in brief: as §6

O=C(O)CC[C@@H](Cc1ccc(OCc2ccccc2)cc1)NC(=O)CCCCCCc1ccccc1
inhibition [1]: inactive
Activity (HEK293 [2]): Toxic

O=C1NCCc2c(OCCCCN3CCCCC3)cccc21
pIC50 [3]: 6.22
inhibition [4]: inactive

CCCCCc1ccc(/C=C/C(=O)Nc2ccccc2C(=O)O)cc1
pIC50 [5]: 5.35

O=c1[nH]c2ccccc2n1C1CCN(Cc2ccc(-c3nc4cc5[nH]cnc5cc4nc3-c3ccccc3)cc2)CC1
inhibition [6]: inactive
Activity (HEK293 [7]): Toxic
Activity (HEK293 [8]): Toxic
Activity (HEK293 [9]): Toxic
Activity (HEK293 [10]): Toxic

CN(C)CC(=O)Nc1ccc2[nH]c(=O)c3ccccc3c2c1
pIC50 [3]: 7.60
inhibition [11]: inactive

CCCCCCCCCCCCCCCCOCC(COCC)OP(=O)([O-])OC.[Li+] (stereo not given)
Activity (HEK293 [12]): Toxic
inhibition [13]: inactive

CC(=O)O[C@H]1C[C@@H]2[C@@]3(C)CCCC(C)(C)[C@@H]3CC[C@@]2(C)[C@@H]2CC=C(C=O)[C@H](C=O)[C@@]12C [SCALARADIAL]
Activity (INS1 [14]): Toxic
Activity (INS1 [15]): Toxic
Activity (INS1 [16]): Toxic
inhibition [17]: inactive
inhibition [18]: inactive
inhibition [19]: inactive
pIC50 (Phospholipase A2): 7.15
inhibition [20]: inactive
inhibition [21]: Tde
pIC50 [22]: 6.68
inhibition [22]: Dose-dependent effect
pIC50 [23]: 6.48
Activity (INS1 [24]): Non-Toxic
inhibition [25]: Tde
pIC50 [26]: 6.12
pIC50 [27]: 5.27

COC[C@H]1OC(=O)c2coc3c2[C@@]1(C)C1=C(C3=O)[C@@H]2CCC(=O)[C@@]2(C)C[C@H]1OC(C)=O [WORTMANNIN]
Activity (HEK293 [28]): Toxic
Activity (HEK293 [29]): Toxic
inhibition [30]: inactive
Activity (HEK293 [31]): Toxic
Activity (HEK293 [32]): Toxic
